What was measured:
[1] = Liver microsome stability, human; type: in vitro ADME; conditions: human liver microsomes; well-stirred model
[2] = Hepatocyte stability, rat; type: in vitro ADME; conditions: rat hepatocytes; well-stirred model
[3] = Liver microsome stability, mouse; type: in vitro ADME; conditions: mouse liver microsomes; well-stirred model
[4] = Caco-2 permeability assay; type: in vitro ADME; conditions: human
[5] = Liver microsome stability, dog; type: in vitro ADME; conditions: dog liver microsomes; well-stirred model
[6] = Hepatocyte stability, dog; type: in vitro ADME; conditions: dog hepatocytes; well-stirred model
Outline: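 Dog hepatocytes. Intrinsic clearance (CLint) was scaled to blood clearance with the well-stirred liver model: CLb = QH×CLint/(QH + CLint). Dog liver blood flow (QH) was 2.1 L h⁻¹ kg⁻¹.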

[7] = In vivo pharmacokinetics, dog; conditions: female Beagle dog, 0.2 mg kg^−1 p.o.; Cmax,p.o./dose p.o.
[8] = Liver microsome stability, monkey; type: in vitro ADME; conditions: monkey liver microsomes; well-stirred model
[9] = In vivo pharmacokinetics, rat; conditions: male Wistar rat, 0.6 mg kg^−1 p.o.; Cmax,p.o./dose p.o.
[10] = Hepatocyte stability, human; type: in vitro ADME; conditions: human hepatocytes; well-stirred model
Outline: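 Human hepatocytes. Intrinsic clearance (CLint) was converted to blood clearance with the well-stirred hepatic model: CLb = QH×CLint/(QH + CLint). Human liver blood flow (QH) was 1.32 L h⁻¹ kg⁻¹.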

[11] = Liver microsome stability, rat; type: in vitro ADME; conditions: rat liver microsomes; well-stirred model
[12] = Hepatocyte stability, monkey; type: in vitro ADME; conditions: monkey hepatocytes; well-stirred model

Row | Compound | LM stability CL b,LM [1] | Hep stability CL b,Hep [2] | LM stability CL b,LM [3] | LM stability CL b,LM [5] | Hep stability CL b,Hep [6] | further results
1 | Cc1ccc2nc(C)cc(C(=O)Nc3c(C)nn(Cc4ccc(F)cc4)c3C)c2c1 [Compound 2] | 20 mL/min/kg | 61.7 mL/min/kg | 66.7 mL/min/kg |  |  | 
2 | Cc1c(NC(=O)c2cc(C(F)(F)F)nc3ccc(Br)cc23)c(C(F)(F)F)nn1Cc1ccc(F)cc1 [Compound 12] |  | 43.3 mL/min/kg | 36.7 mL/min/kg |  |  | 
3 | Cc1c(NC(=O)c2cc(C(N)=O)nc3ccccc23)c(C(F)(F)F)nn1Cc1ccc(C#N)cc1 [Compound 13] | 3.5 mL/min/kg | 30 mL/min/kg | 23.3 mL/min/kg | 1 mL/min/kg | 1.83 mL/min/kg | Papp A→B at 2 h, 2 µM [4]: 7.4 ×10⁻⁶ cm/s
4 | Cc1ccc2nc(C(N)=O)cc(C(=O)Nc3c(C(F)(F)F)nn(Cc4ccc(C#N)cc4)c3C)c2c1 [Compound 17] |  | 33.3 mL/min/kg | 38.3 mL/min/kg |  |  | 
5 | Cc1c(NC(=O)c2cc(C(N)=O)nc3cc(F)ccc23)c(C(F)(F)F)nn1Cc1ccc(C#N)cc1 [Compound 19, N ^4 ‐[1‐(4‐Cyanobenzyl)‐5‐methyl‐3‐(trifluoromethyl)‐1H‐pyrazol‐4‐yl]‐7‐fluoroquinoline‐2,4‐dicarboxamide] | 5.33 mL/min/kg |  |  | stable | 3.33 mL/min/kg | C max,norm,p.o. [7]: 0.93 kg L ^−1; LM stability CL b,LM [8]: 12.7 mL/min/kg; C max,norm,p.o. [9]: 0.33 kg L ^−1; Hep stability CL b,Hep [10]: 6.17 mL/min/kg
6 | Cc1c(NC(=O)c2cc(C(N)=O)nc3cc(F)ccc23)c(C(C)C)nn1Cc1ccc(C#N)cc1 [Compound 43] | 14.5 mL/min/kg |  |  |  |  | 
7 | Cc1c(NC(=O)c2cc(C(N)=O)nc3cc(F)ccc23)c(C(F)(F)F)nn1Cc1ccc(C#N)cn1 [Compound 54] | 3.17 mL/min/kg | 0.67 mL/min/kg | 6 mL/min/kg | 0.017 mL/min/kg | 0.017 mL/min/kg | LM stability CL b,LM [8]: 6.67 mL/min/kg; LM stability CL b,LM [11]: 6.17 mL/min/kg; Hep stability CL b,Hep [10]: 0.5 mL/min/kg; Hep stability CL b,Hep [12]: 5.33 mL/min/kg
8 | Cc1c(NC(=O)c2cc(C(N)=O)nc3cc(F)ccc23)c(C(F)(F)F)nn1Cc1cnc(C#N)cn1 [Compound 57] | 8.83 mL/min/kg | 20 mL/min/kg |  |  |  | 
9 | Cc1c(NC(=O)c2cc(C(N)=O)nc3cc(F)ccc23)c(C(F)(F)F)nn1Cc1ncc(C#N)cn1 [Compound 58] | 3.67 mL/min/kg | 14.8 mL/min/kg |  |  |  | 
